Laboratory results taken from the RNAGym collection of RNA variant scans (doi:10.1126/science.aae0568).
Variants at the floor of the assay were thinned out.

B1: tRNA (parent)
chain: GUUCCGUUGGCGUAAUGGUAACGCGUCUCCCUCCUAAGGAGAAGACUGCGGGUUCGAGUCCCGUACGGAACG

Variants of: B1
Assay: yeast fitness relative to wild type (ratio to wild type); higher = fitter; tRNA-Arg(CCU), competitive growth, 37 C, YPD
Method in brief: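 Changes in genotype frequencies gave Darwinian fitness relative to wild type. Frequencies were read by 100-nucleotide paired-end sequencing of gene amplicons before and after pooled Saccharomyces cerevisiae strains, carrying tRNA-Arg(CCU) gene variants at the native locus, were competed in YPD at 37°C for 24 hours in six replicates. A genotype was kept only with ≥ 100 starting reads, and estimates < 0.5 were set to 0.5.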
With GUUCCGUUGGCGUAAUGGUAACGCGUCUCCCUCCUAAGGAGACGACUGCGGGUUCGGGUCCCGUACGGAACG the yeast fitness was 0.744.
In the case of GUUCCGUUGGCGUAAUGGUAACGCGUCUCCCUCCUAAGGAGUAGACUGCGGCUUCGAGUCCCGUACGGAGCG, the yeast fitness is reported as 0.521.
GUUCCGUUGGCGUAAUGGUAACGCGUCUCCCUCCUAAGGAGUAGACCGCGAGUUCGAGUCCCGUACGGACCG showed a yeast fitness of 0.502.
With GUUCCGUUGGCGUAAUGGUAACGCGUCUCCCUCCUAAGGAGACGACUGCGGGUUCGAGUCCCGUCCGGAACG the yeast fitness was 1.03.
Work on GUUCCGUUGGCGUAAUGGUAACGCGUCUCCCUCCUAAGGAGUAGACUGCGGGUUCGAGGCCCGUACGGAACG yielded a yeast fitness of 0.75.
Variant GUUCCGUUGGCGUAAUGGUAACGCGUCUCCCUCCUAAGGAGUAGACUGCGGGUUCGAGACCCGUACGGAACG has a yeast fitness of 0.668.
In the case of GUUCCGUUGGCGUAAUGGUAACGCGUCUCCCUCCUAAGGAGUAGACUGCGGGUUCGAGCCCCGUACGGAACG, the yeast fitness is reported as 1.01.
For GUUCCGUUGGCGUAAUGGUAACGCGUCUCCCUCCUAAGGAGUAGACUGCGGGUUCGAGACCCGGACGGAACG, the yeast fitness was no more than 0.5.
Work on GUUCCGUUGGCGUAAUGGUAACGCGUCUCCCUCCUAAGGAGUAGAUUGCGGGUUCGAGUCCUGUACGGAACG yielded a yeast fitness of 0.89.
GUUCCGUUGGCGUAAUGGUAACGCGUCUCCCUCCUAAGGAGUAGACUGCGGGUUCGAGUCCAGUACGGAACG showed a yeast fitness of 0.636.
GUUCCGUUGGCGUAAUGGUAACGCGUCUCCCUCCUAAGGAGUAGACUGCGGGUUCGAGUCACGUACGGAACG showed a yeast fitness of 0.683.
In the case of GUUCCGUUGGCGUAAUGGUAACGCGUCUCCCUCCUAAGGAGUAGACUGCGGGUUCGAGUCGCGUACGGAACG, the yeast fitness is reported as 0.686.
GUUCCGUUGGCGUAAUGGUAACGCGUCUCCCUCCUAAGGAGUAGACUGCGGGUUCGAGUCCCGUACGUAACG gave a yeast fitness of 0.744.
GUUCCGUUGGCGUAAUGGUAACGCGUCUCCCUCCUAAGGAGUAGACUGCGGGUUCGAGUCCCGUACGCAACG gave a yeast fitness of 0.664.
For GUUCCGUUGGCGUAAUGGUAACGCGUCUCCCUCCUAAGGAGUAGACUGCGGGUUCGAGUCCCGUACCGCACG, the yeast fitness was 0.573.
For GUUCCGUUGGCGUAAUGGUAACGCGUCUCCCUCCUAAGGAGUAGACUGCGGGUUCAAGUCCCGUACGGAACG, the yeast fitness was 1.02.
With GUUCCGUUGGCGUAAUGGUAACGCGUCUCCCUCCUAAGGAGUAGACUGCGGGGUCGAGUCCCGUACGGAUCG the yeast fitness was no more than 0.5.
With GUUCCGUUGGCGUAAUGGUAACGCGUCUCCCUCCUAAGGAGACGACUGCGGGUUCGAGUCCCGUACGGUCCG the yeast fitness was 1.03.
For GUUCCGUUGGCGUAAUGGUAACGCGUCUCCCUCCUAAGGAGUAGACUGCAGGUUCGAGUGCCGCACGGAACG, the yeast fitness was no more than 0.5.
For GUUCCGUUGGCGUAAUGGUAACGCGUCUCCCUCCUAAGGAGUAGACUGCGGGUUCGAGUCCCGUGCGGAACG, the yeast fitness was 1.01.
Work on GUUCCGUUGGCGUAAUGGUAACGCGUCUCCCUCCUAAGGAGUAGACUGCGGGUUCGAGUCCCGUUCGGAACG yielded a yeast fitness of 0.741.
In the case of GUUCCGUUGGCGUAAUGGUAACGCGUCUCCCUCCUAAGGAGUAAACUGCGAGUUCGAGUCCCGUACGGAACG, the yeast fitness is reported as 0.669.
In the case of GUUCCGUUGGCGUAAUGGUAACGCGUCUCCCUCCUAAGGAGUAGACUGCGGGUUCGAGUCCCGUCCUGAACG, the yeast fitness is reported as no more than 0.5.
For GUUCCGUUGGCGUAAUGGUAACGCGUCUCCCUCCUAAGGAGUAGACUGCGGGUUCGAGUCCGCUUCGGAACG, the yeast fitness was no more than 0.5.
In the case of GUUCCGUUGGCGUAAUGGUAACGCGUCUCCCUCCUAAGGAGUAGACUGCGGGUUCGUGUCGCGUACGGAACG, the yeast fitness is reported as no more than 0.5.
In the case of GUUCCGUUGGCGUAAUGGUAACGCGUCUCCCUCCUAAGGAGUACUCUGGGGGUUCGAGUCCCGUACGGAACG, the yeast fitness is reported as no more than 0.5.
GUUCCGUUGGCGUAAUGGUAACGCGUCUCCCUCCUAAGGAGUAGACAGCGGGAUCGAGUCCCGUACGGAACG showed a yeast fitness of 0.727.
GUUCCGUUGGCGUAAUGGUAACGCGUCUCCCUCCUAAGGAGUAGACUGCGGGUUCGAGUCCCGUGCGGCACG gave a yeast fitness of 0.595.
GUUCCGUUGGCGUAAUGGUAACGCGUCUCCCUCCUAAGGAGUAGACUGCGGGUUAGAGUCCCGUACGGAACG showed a yeast fitness of 0.584.
GUUCCGUUGGCGUAAUGGUAACGCGUCUCCCUCCUAAGGAGUAGACUACGGGUCCGAGUCCCGUACGGAACG showed a yeast fitness of 0.696.
In the case of GUUCCGUUGGCGUAAUGGUAACGCGUCUCCCUCCUAAGGAGUAGACUGCGGGUUCGAGUCCCGUACUGAACG, the yeast fitness is reported as 0.813.
Variant GUUCCGUUGGCGUAAUGGUAACGCGUCUCCCUCCUAAGGAGUAGACUGCGGGUUCGAGUCCCGUACAGAACG has a yeast fitness of 0.758.
Variant GUUCCGUUGGCGUAAUGGUAACGCGUCUCCCUCCUAAGGAGACGACUGCGGGUUCGAGUCCCGUACGGAACG has a yeast fitness of 0.997.
For GUUCCGUUGGCGUAAUGGUAACGCGUCUCCCUCCUAAGGAGUAGACUGCGGGUUCGAGUCCCCUACGGAACG, the yeast fitness was 0.715.
Work on GUUCCGUUGGCGUAAUGGUAACGCGUCUCCCUCCUAAGGAGUAGACUGAGGGUUCCAGUCCCGUGCGGAACG yielded a yeast fitness of no more than 0.5.
GUUCCGUUGGCGUAAUGGUAACGCGUCUCCCUCCUAAGGAGUAGACUGCAGGUUCGAGUCCCCUACAGAACG showed a yeast fitness of no more than 0.5.
In the case of GUUCCGUUGGCGUAAUGGUAACGCGUCUCCCUCCUAAGGAGUAGACUACGGGUUCGAGUCGCGUAGGGAACG, the yeast fitness is reported as no more than 0.5.
With GUUCCGUUGGCGUAAUGGUAACGCGUCUCCCUCCUAAGGAGACGACUGCGGGUUCGAGUCCCGUACGGAUCG the yeast fitness was 1.06.
